Experimental data taken from publication PMC6510378 (Clinical and Translational Science, 2019).

Key:
MAD study part 2 = assay type: in vivo, human
Summary of the method: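 Healthy young non-Japanese adults, open-label oral dosing. 0.7 or 2 mg was given as a single dose on day 1, then after a 6-day washout once daily. 0.4 mg was given once daily on days 1–14. 0.2 mg followed a 3 mg loading dose on day 1, days 2–14. PK doses were given fasted 10 h, with no food for 4 h. Plasma drug was measured by validated HPLC-MS/MS, with below-limit values set to zero. AUClast was reported where AUCinf was not calculable.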

11β‐HSD2 = molecular target: T1, 11β‐HSD2 (Homo sapiens, UniProt P80365); assay: Urine 11β-HSD2 activity; assay type: in vivo; conditions: up to 50 mg q.d. for 14 days
T1 sequence (P80365 1-405): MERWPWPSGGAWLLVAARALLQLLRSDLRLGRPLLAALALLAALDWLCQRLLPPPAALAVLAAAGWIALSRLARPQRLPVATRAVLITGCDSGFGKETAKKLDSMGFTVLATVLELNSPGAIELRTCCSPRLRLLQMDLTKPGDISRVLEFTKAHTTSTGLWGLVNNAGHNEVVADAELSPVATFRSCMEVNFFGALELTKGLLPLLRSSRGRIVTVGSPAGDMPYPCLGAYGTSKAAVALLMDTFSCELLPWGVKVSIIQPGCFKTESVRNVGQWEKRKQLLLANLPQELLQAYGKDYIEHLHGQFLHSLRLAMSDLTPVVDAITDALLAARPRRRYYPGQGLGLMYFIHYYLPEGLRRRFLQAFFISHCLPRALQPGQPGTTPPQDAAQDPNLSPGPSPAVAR
Summary of the method: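 Renal 11β-HSD2 activity was taken as the urinary cortisol/cortisone ratio. Subjects were healthy young Japanese, young non-Japanese and elderly non-Japanese adults on oral placebo or drug (10, 20 or 50 mg), single dose day 1 then once daily on days 5–18. The ratio was assessed on days 1 and 18.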

[1] = MAD part 2, day 1 single dose 0.7 mg, young non-Japanese, n=6
[2] = MAD part 2, day 1 single dose 2 mg, young non-Japanese, n=2
[3] = MAD part 2, last day of q.d. 14 days 0.4 mg, young non-Japanese, n=2
[4] = MAD part 2, last day of q.d. 14 days 0.4 mg, young non-Japanese, n=4
[5] = MAD part 2, last day of q.d. 14 days 0.7 mg, young non-Japanese, n=1
[6] = MAD part 2, last day of q.d. 14 days 0.7 mg, young non-Japanese, n=6
[7] = MAD part 2, last day of q.d. 14 days 2 mg, young non-Japanese, n=4
[8] = MAD part 2, last day of q.d. 14 days 2 mg, young non-Japanese, n=5

SMILES: Cn1c(-c2ccc(C(N)=O)cc2F)nnc1C(C)(C)Oc1c(F)cc(Cl)cc1F [ASP3662]
- steady state after 14 days of q.d. dosing (MAD study part 2; 0.2 and 0.4 mg, despite 3‐mg loading dose in 0.2‐mg group): not fully reached
- AUCinf (AUClast values presented, footnote a), Mean (SD) (MAD study part 2; [1]): 0.2437 (0.4421) ng·hour/mL
- AUCinf (AUClast values presented, footnote a), Median (MAD study part 2; [1]): 0.01242 ng·h/mL
- AUCinf (AUClast values presented, footnote a), Min–max (MAD study part 2; [1]): 0 to 1.11 ng·h/mL
- CL/F, Mean (SD) (MAD study part 2; [2]): 42.21 (6.917) L/hour
- CL/F, Median (MAD study part 2; [2]): 42.21 L/h
- CL/F, Min–max (MAD study part 2; [2]): 37.3 to 47.1 L/h
- VzF, Mean (SD) (MAD study part 2; [2]): 5,472 (1,378) L
- VzF, Median (MAD study part 2; [2]): 5,472 L
- VzF, Mean (SD) (MAD study part 2; [3]): 2,516 (45.89) L
- VzF, Median (MAD study part 2; [3]): 2,516 L
- VzF, Min–max (MAD study part 2; [3]): 2,484–2,549 L
- CL/F, Mean (SD) (MAD study part 2; [4]): 10.83 (0.7639) L/hour
- CL/F, Median (MAD study part 2; [4]): 10.83 L/h
- CL/F, Min–max (MAD study part 2; [4]): 9.90 to 11.8 L/h
- Ctrough, Mean (SD) (MAD study part 2; [4]): 1.072 (0.1719) ng/mL
- Ctrough, Median (MAD study part 2; [4]): 1.053 ng/mL
- Ctrough, Min–max (MAD study part 2; [4]): 0.918 to 1.26 ng/mL
- VzF, Mean (SD) (MAD study part 2; [5]): 3,677 (NC) L
- VzF, Median (MAD study part 2; [5]): 3,677 L
- VzF, Min–max (MAD study part 2; [5]): 3,677–3,677 L
- CL/F, Mean (SD) (MAD study part 2; [6]): 11.44 (2.349) L/hour
- CL/F, Median (MAD study part 2; [6]): 11.34 L/h
- CL/F, Min–max (MAD study part 2; [6]): 7.45 to 14.2 L/h
- Ctrough, Mean (SD) (MAD study part 2; [6]): 1.389 (0.3190) ng/mL
- Ctrough, Median (MAD study part 2; [6]): 1.234 ng/mL
- Ctrough, Min–max (MAD study part 2; [6]): 1.10 to 1.83 ng/mL
- VzF, Mean (SD) (MAD study part 2; [7]): 1,231 (547.6) L
- VzF, Median (MAD study part 2; [7]): 1,165 L
- VzF, Min–max (MAD study part 2; [7]): 715–1,880 L
- CL/F, Mean (SD) (MAD study part 2; [8]): 9.41 (1.208) L/hour
- CL/F, Median (MAD study part 2; [8]): 9.139 L/h
- CL/F, Min–max (MAD study part 2; [8]): 8.23 to 11.4 L/h
- Ctrough, Mean (SD) (MAD study part 2; [8]): 3.493 (1.166) ng/mL
- Ctrough, Median (MAD study part 2; [8]): 3.437 ng/mL
- Ctrough, Min–max (MAD study part 2; [8]): 1.80 to 5.03 ng/mL
- change in urinary cortisol to cortisone ratio relative to PBO (11β‐HSD2): no noteworthy changes
